Data on three compounds can be found in ChEMBL document CHEMBL1138348, “A p-[18F]fluoroethoxyphenyl bicyclic nucleoside analogue as a potential positron emission tomography imaging agent for varicella-zoster virus thymidine kinase gene expression” (J Med Chem, 2007).

Usually IC50 stands for the concentration that gives 50% inhibition.

A value given as a limit tells only on which side of the number the result lay.

The nature of test [1]: Inhibition of Varicella zoster virus thymidine kinase. Details: species or system Human alphaherpesvirus 3. A digest of the protocol:
(§1)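 Purified recombinant VZV TK (7.75 ng), HSV-1 TK (226 ng) or human cytosolic TK-1 (455 ng) in 50 mM Tris-HCl pH 8.0, 2.5 mM MgCl2, 10 mM DTT, 2.5 mM ATP, 1 mg/mL BSA, 10 mM NaF, with 1 µM final [CH3-3H]dThd substrate. Incubated 30 min at 37 °C with varied compound concentrations; the reaction was linear over this time. Product bound on DE-81 filters, washed, and counted by liquid scintillation. Result reported as IC50.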

A short description of test [2]: Inhibition of HSV1 thymidine kinase. Set-up: species or system Human alphaherpesvirus 1. The method in brief: as §1
Test [3] deals with T1, Thymidine kinase, cytosolic (Homo sapiens, UniProt P04183).
T1 sequence (P04183 whole entry): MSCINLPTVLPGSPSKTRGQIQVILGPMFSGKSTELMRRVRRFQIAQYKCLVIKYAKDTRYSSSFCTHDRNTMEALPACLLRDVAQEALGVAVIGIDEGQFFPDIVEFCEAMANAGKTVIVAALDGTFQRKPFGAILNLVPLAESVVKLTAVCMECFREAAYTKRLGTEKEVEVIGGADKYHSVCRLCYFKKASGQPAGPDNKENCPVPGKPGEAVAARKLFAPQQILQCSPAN
In words: Inhibition of human cytosolic thymidine kinase 1. The method in brief:
as §1

Turning to `COc1ccc(-c2cc3cn([C@H]4C[C@H](O)[C@@H](CO)O4)c(=O)nc3o2)cc1`, the figures for the concentration for half-maximal inhibition (IC50) in test [1], in test [2] and in test [3] were 1.5 µM, above 500 µM and above 500 µM, respectively.

In the case of `O=c1nc2oc(-c3cccc(OCCCCCCF)c3)cc2cn1[C@H]1C[C@H](O)[C@@H](CO)O1`, the 50% inhibitory concentration (IC50) in test [1], in test [2] and in test [3] was above 500 µM in each case.

Turning to `O=c1nc2oc(-c3ccc(OCCCCCCF)cc3)cc2cn1[C@H]1C[C@H](O)[C@@H](CO)O1`, the values for the IC50 in test [1], in test [2] and in test [3] were 4.1 µM, above 500 µM and above 500 µM, respectively.
